An excerpt weighted towards active compounds, which were near 0.55% of everything screened.
OXTR potentiate – potentiators of human oxytocin receptor; 0.061% of 320,000 active; CHO-OTR cells, Fluo-8 calcium fluorescence, potentiator mode; 0% = oxytocin EC15, 100% = EC100; activation, % at 3 µM; P30559;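 active = activation above that plate's cutoff, the mean activation of tested compounds plus 3 SD, cut at about 6.6% in these data, passing the limit was not always enough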;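 note: 100% uses oxytocin at 75 nM as the full agonist control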
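test system = CHO-OTR cells, human receptor | compound = single-point 3.0 µM | schedule = 6 min compound pre-incubation at room temperature, 100 s kinetic read | signal = Fluo-8 no-wash calcium dye fluorescence, excitation 470-495 nm, emission 515-575 nm | repeats = single well per compound, singlicate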
OXTR ag – human OXTR agonism. CHO-OTR cells, Fluo-8 calcium fluorescence; normalized: DMSO 0%, oxytocin 100%. activation, % at 3 µM. 0.32% of 320,000 active. AID 2435;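 active = activation above the mean of all tested compounds plus 3 SD, cutoff set per screening run, cut at about 20% in these data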;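 note: peak over basal fluorescence ratio from a 100 s FLIPR kinetic read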
TRPML3 agonist – activates the human TRPML3 channel; HEK293 TRPML3-YFP, Fluo-8 calcium fluorescence; 100% = the carbachol control signal; 0.29% of 220,000 active; Q8TDD5; activation, % at 3 µM;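 active = activation above its plate's cutoff, the mean activation of the plate's test wells plus 3 SD, cut at about 12% in these data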;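 note: 0% = DMSO only wells and 100% = carbachol wells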
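Test system – HEK293 line with stable expression of human TRPML3-YFP channel · Control set – carbachol 87 µM final as high control (100%), DMSO as low control (0%) · Signal – Fluo-8 calcium dye fluorescence, ex 470-495, em 515-575 nm · Incubation – 1-h 37 °C dye load, 5-s basal, 120-s post-compound reads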
zfTRPN1 agonist – activates the zebrafish TRPN1 channel; HEK293 zebrafish TRPN1-YFP, Fluo-8 calcium fluorescence; 100% = response to 87 µM carbachol; activation, % at 3 µM; 0.18% of 220,000 active; AID 1424;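 active = activation above its plate's cutoff, the mean activation of test wells on that plate plus 3 SD, cut at about 19% in these data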;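 note: 0% = DMSO alone and 100% = 87 µM carbachol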
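Material – zebrafish TRPN1-YFP in HEK293 cells · Doses – 3 µM single point · Schedule – dye 1 h 37 °C plus 30 min RT · Signal – Fluo-8 calcium fluorescence, excitation 470-495 nm, emission 515-575 nm · Read-out – % activation versus carbachol response · Control set – carbachol high, DMSO low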
V1aR counter – V1a receptor agonism, counter-screen for OXTR agonists. P37288. 0.25% of 320,000 active. CHO-V1R cells, Fluo-8 calcium fluorescence, agonist mode; 0% DMSO, 100% 3 nM vasopressin. AID 2797. activation, % at 3 µM;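 active = activation above the mean activation of all tested compounds plus 3 SD, per screening run, cut at about 20% in these data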;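 note: signal is peak over basal fluorescence ratio across a 100 second FLIPR read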
Target sequence (P37288 whole entry, looked up): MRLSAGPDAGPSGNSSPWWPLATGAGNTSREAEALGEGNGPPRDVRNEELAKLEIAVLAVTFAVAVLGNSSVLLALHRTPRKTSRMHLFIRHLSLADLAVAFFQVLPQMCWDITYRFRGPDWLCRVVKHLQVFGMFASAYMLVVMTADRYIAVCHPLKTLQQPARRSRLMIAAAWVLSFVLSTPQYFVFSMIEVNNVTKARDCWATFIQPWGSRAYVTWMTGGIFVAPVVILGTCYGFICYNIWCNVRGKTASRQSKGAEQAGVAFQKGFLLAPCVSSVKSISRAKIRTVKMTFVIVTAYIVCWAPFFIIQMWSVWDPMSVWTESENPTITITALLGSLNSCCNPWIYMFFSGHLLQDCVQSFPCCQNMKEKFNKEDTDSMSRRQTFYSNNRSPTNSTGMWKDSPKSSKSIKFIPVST
TRPN1 ag 2 – counter-screen for TRPML3 agonists: agonists of zebrafish TRPN1 channel; shares compounds with TRPML3 agonist; HEK293 zebrafish TRPN1-YFP, Fluo-8 calcium fluorescence; scaled: carbachol wells 100%, DMSO wells 0%; AID 1525; 10% of 310 active; activation, % at 3 µM;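 active = mean activation over replicates above a set limit taken from the earlier TRPN1 channel primary screen, cut at about 19% in these data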;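 note: 100% = carbachol and 0% = 0.3% DMSO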
TRPML3 ag conf – confirmation of human TRPML3 channel agonists; HEK293 TRPML3-YFP, Fluo-8 calcium fluorescence; 100% set by carbachol, 0% by DMSO; activation, % at 3 µM; AID 1526; 80% of 310 active; shares compounds with TRPML3 agonist;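 active = activation above a set limit derived from the earlier primary screen, cut at about 12% in these data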
Active calls of the source: *; nt = no result given.

SMILES | OXTR potentiate | OXTR ag | TRPML3 agonist | zfTRPN1 agonist | V1aR counter | TRPN1 ag 2 | TRPML3 ag conf
O=C(Nc1nc(-c2ccc3ccccc3c2)cs1)C1CCN(S(=O)(=O)c2cccs2)CC1 | -5 | -1 | 19* | 0 | 0 | 3 | 52*
Fc1ccc(Nc2nnc(C(F)(F)F)s2)cc1Cl | -18 | 10 | 17* | 19 | 9 | 15 | 9
Cc1cc(C)c(S(=O)(=O)Nc2ccccc2-c2ccccc2)c(C)c1 | -8 | -2 | 13* | 0 | -1 | 0 | 45*
Cc1ccc(S(=O)(=O)Nc2ccccc2C(=O)Nc2nc(-c3ccc(F)cc3)cs2)cc1 | -15 | 12 | 12* | 14 | 10 | 21* | 10
CCn1c(SCC(=O)Nc2nccs2)nnc1-c1cccnc1 | -6 | 0 | nt | nt | 0 | nt | nt
O=C(c1ccccc1F)N(NC(=O)C(O)(c1ccccc1)c1ccccc1)c1ccccc1 | -8 | -2 | 18* | -3 | -1 | -2 | 30*
CCCNC(=O)CCCN1C(=O)c2ccccc2Sc2ncccc21 | -3 | 0 | nt | nt | 0 | nt | nt
O=C(COc1coc(CN2CCc3ccccc3C2)cc1=O)Nc1cccc([N+](=O)[O-])c1 | -1 | 1 | nt | nt | 2 | nt | nt
COc1ccc(NC(=O)c2cc([N+](=O)[O-])ccc2O)cc1 | -16 | 12 | 15* | 17 | 7 | 26* | 11
Cc1ccc(S(=O)(=O)n2nccc2-c2c(-c3ccccc3)noc2C)cc1 | -13 | -2 | 120* | 1 | 2 | -1 | 94*
Cc1ccc(S(=O)(=O)N(C)c2cc(S(=O)(=O)N3CCC(C)CC3)c(C)cc2C)cc1 | -14 | 1 | 40* | -1 | -1 | -1 | 73*
Cc1ccc(N(CCC#N)C(=O)CSc2nnc3ccccn23)cc1 | 2 | 2 | nt | nt | 1 | nt | nt
Cc1cc(NC(=O)COC(=O)[C@@H](NS(=O)(=O)c2ccccc2)C(C)C)no1 | 0 | 0 | 0 | 1 | 3 | nt | nt
O=S(=O)(NC1CCCCC1N1CCOCC1)c1ccc(Cl)cc1 (configuration not stated) | -1 | 0 | 129* | 0 | 1 | 5 | 151*
CC(=O)c1ccc(O)c(CC=C(C)C)c1 | 0 | 1 | nt | nt | 0 | nt | nt
CCOC(=O)c1c(C)nc(C)c(C(=O)OCC)c1-c1ccccc1 | -2 | -1 | -1 | -1 | -2 | nt | nt
Cc1cc(C(C)(C)C)oc1C(=O)N(CC(=O)NC1CCCC1)c1c(C)cccc1C | -3 | -1 | 44* | 1 | -1 | 1 | 72*
CCSc1ccc2c(c1)N(CCCN1CCN(C)CC1)c1ccccc1S2 | -5 | 9 | nt | nt | 3 | nt | nt
Cc1ccc(Cl)cc1N1CCN(S(=O)(=O)N2CCCCC2)CC1 | -13 | -2 | 30* | -1 | 0 | -2 | 111*
CCOC(=O)c1c(S(=O)(=O)NCC(=O)N2CCN(c3ccc(OC)cc3)CC2)c(C)n(C)c1C | 0 | -2 | nt | nt | -1 | nt | nt
Cc1ccc(NC2CCCN(C(=O)c3cccc(-c4ncc[nH]4)c3)C2)cc1C (configuration not stated) | -11 | 0 | nt | nt | 0 | nt | nt
COc1ccc(-c2csc(NC(=O)c3ccccc3NS(=O)(=O)c3ccc(F)c(F)c3)n2)cc1 | -9 | 15 | 13* | 17 | 10 | 27* | 17*
O=C(C1Cc2ccccc2CN1S(=O)(=O)c1ccc(F)cc1)N1CCOCC1 (configuration not stated) | -1 | -1 | 7 | 0 | -1 | nt | nt
O=C1C=C(NC2=CC3OC(c4ccccc4)OCC3OC2=O)CCC1 (configuration not stated) | 1 | 1 | 30* | 1 | 1 | 1 | 1
CCCC(=O)c1ccc(N2CCN(C(=O)c3ccccc3)CC2)c(F)c1 | -21 | 10 | 3 | 5 | 8 | nt | nt
SMILES | OXTR potentiate | OXTR ag | TRPML3 agonist | zfTRPN1 agonist | V1aR counter | TRPN1 ag 2 | TRPML3 ag conf
O=S(=O)(NC1CCCCCC1)c1cccc2cccnc12 | -3 | -2 | 33* | -1 | -2 | 0 | 56*
COc1c(S(=O)(=O)N2CCCC2)ccc(Cl)c1Cl | -7 | -1 | 12* | 0 | 0 | 0 | 8
Cc1cc(C)c(S(=O)(=O)c2c(C)cccc2C)c(OCC(C)C)n1 | -7 | -1 | 12* | 0 | 0 | 0 | 43*
Cc1cnc(C(=O)OCC(=O)NCc2ccc(Cl)cc2)cn1 | -7 | 0 | nt | nt | -1 | nt | nt
Nc1nonc1-n1nnc(C(=O)N/N=C/c2ccccn2)c1CNc1ccccc1 | -10 | 3 | nt | nt | 2 | nt | nt
CC1(C)Cc2cccc(Oc3ccc(S(=O)(=O)N4CCCC4)cn3)c2O1 | -9 | -2 | 2 | -1 | -1 | nt | nt
Cc1ccc(/C=C/C(=O)Nc2sc3c(c2C#N)CCCC3)o1 | -5 | 0 | 0 | 0 | 0 | nt | nt
CCOC(=O)c1c(S(=O)(=O)NCC(=O)NCc2cccc(C)c2)c(C)n(C)c1C | -4 | -2 | nt | nt | -2 | nt | nt
COc1ccccc1CCNC(=O)C(=O)NCC1CCCN1S(=O)(=O)c1ccccc1 (configuration not stated) | -12 | -3 | nt | nt | 0 | nt | nt
COCC(=O)Nc1cc(Cl)ccc1C | -2 | 0 | 0 | 1 | 0 | nt | nt
CN(c1ccccc1)S(=O)(=O)c1cc(Cl)ccc1Cl | 0 | -1 | 49* | -2 | -2 | -3 | 67*
OC(COc1ccccc1)Cn1c2ccccc2c2ccccc21 (configuration not stated) | 3 | 0 | 0 | -2 | 0 | nt | nt
Cc1cc(C(=O)COC(=O)c2ccc(CO)cc2)c(C)n1CC1COc2ccccc2O1 (configuration not stated) | -13 | 5 | 1 | 5 | 2 | nt | nt
On1onc2c3cc(-c4ccccc4)nc3ccc21 | -10 | 3 | 12* | 1 | 1 | 3 | 1
Cc1ccc(S(=O)(=O)Nc2cc(C(F)(F)F)ccc2N2CCOCC2)c(C)c1 | -8 | -1 | 48* | 6 | 0 | 10 | 102*
O=C(NN1C(=O)C2C(c3ccccc3)C=CC(c3ccccc3)C2C1=O)c1cccc(Br)c1 (configuration not stated) | -14 | 14 | 1 | -2 | 1 | nt | nt
COc1ccccc1N(C)S(=O)(=O)c1ccc(Cl)c(C(=O)OCc2c(C)noc2C)c1 | -7 | 0 | 41* | 1 | 5 | 0 | 39*
COC(=O)CN(c1cc(Cl)ccc1OC)S(=O)(=O)c1ccc(C)cc1 | -3 | -1 | 70* | -2 | -1 | -1 | 61*
O=C(O)c1csc(N/N=C/c2ccc(Br)cc2)n1 | nt | nt | 32* | 0 | nt | 0 | 42*
CNS(=O)(=O)c1cc(N(C)S(=O)(=O)c2ccc(C)cc2)c(C)cc1C | -5 | 0 | 2 | 0 | 0 | nt | nt

Compound activity (PubChem BioAssay)
